The values below come from ChEMBL document CHEMBL5661979, “Pharmacological inhibition of BMK1 suppresses tumor growth through promyelocytic leukemia protein” (Cancer Cell, 2010).

Common to all, as to type: subcellular
The target of experiment [1] is 5'-AMP-activated protein kinase catalytic subunit alpha-2 (Homo sapiens, UniProt P54646). The experiment in a line: Inhibition of AMPKalpha2 in human HeLa cells lysate pre incubated for 15 mins followed by ADP acyl phosphate probe addition and measured after 10 mins by LC-MS/MS analysis. In a few lines:
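HeLa cell lysates (5 mg/mL total protein) were preincubated with inhibitor at 0, 0.8, 2, 10 or 50 μM for 15 min. ATP or ADP acylphosphate probe was then added (5 μM final) for 10 min, and reactions were stopped with urea. Up to four fragment ions per kinase probe-peptide were quantified by targeted MS. % inhibition was taken relative to untreated lysate. Run in duplicate.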

The target in experiment [2] is Dual specificity mitogen-activated protein kinase kinase; MEK1/2 (Homo sapiens, UniProt P36507+Q02750). The experiment in a line: Inhibition of MAP2K1/MAP2K2in human HeLa cells lysate at 2 uM pre incubated for 15 mins followed by ADP acyl phosphate probe addition and measured after 10 mins by LC-MS/MS analysis relative to control. The following applies: time 25.0 min.
Chain of Dual specificity mitogen-activated protein kinase kinase; MEK1/2 (P36507 whole entry, looked up): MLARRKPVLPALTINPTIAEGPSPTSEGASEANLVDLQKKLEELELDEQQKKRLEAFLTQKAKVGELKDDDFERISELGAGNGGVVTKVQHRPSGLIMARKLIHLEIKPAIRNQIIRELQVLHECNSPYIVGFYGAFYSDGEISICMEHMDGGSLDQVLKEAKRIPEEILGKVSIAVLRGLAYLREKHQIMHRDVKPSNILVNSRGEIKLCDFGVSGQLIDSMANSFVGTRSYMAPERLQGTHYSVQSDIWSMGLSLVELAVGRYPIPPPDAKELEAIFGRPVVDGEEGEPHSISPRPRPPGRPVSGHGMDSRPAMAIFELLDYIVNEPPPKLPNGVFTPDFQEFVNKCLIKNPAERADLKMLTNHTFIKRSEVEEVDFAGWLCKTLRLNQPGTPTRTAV
Chain of Dual specificity mitogen-activated protein kinase kinase; MEK1/2 (Q02750 whole entry, looked up): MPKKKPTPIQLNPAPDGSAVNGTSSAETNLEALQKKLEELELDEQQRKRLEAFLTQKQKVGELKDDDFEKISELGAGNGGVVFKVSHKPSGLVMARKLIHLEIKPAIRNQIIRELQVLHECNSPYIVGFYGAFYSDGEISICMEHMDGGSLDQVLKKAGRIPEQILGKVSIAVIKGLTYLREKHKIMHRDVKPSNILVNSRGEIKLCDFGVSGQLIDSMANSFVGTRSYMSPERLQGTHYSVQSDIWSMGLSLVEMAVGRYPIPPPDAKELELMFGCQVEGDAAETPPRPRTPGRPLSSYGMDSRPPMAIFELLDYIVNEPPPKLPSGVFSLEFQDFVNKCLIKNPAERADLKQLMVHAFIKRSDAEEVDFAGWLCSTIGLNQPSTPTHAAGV

The target in experiment [3] is T1, Serine/threonine-protein kinase 4 (Homo sapiens) (UniProt Q13043).
T1 sequence (whole entry): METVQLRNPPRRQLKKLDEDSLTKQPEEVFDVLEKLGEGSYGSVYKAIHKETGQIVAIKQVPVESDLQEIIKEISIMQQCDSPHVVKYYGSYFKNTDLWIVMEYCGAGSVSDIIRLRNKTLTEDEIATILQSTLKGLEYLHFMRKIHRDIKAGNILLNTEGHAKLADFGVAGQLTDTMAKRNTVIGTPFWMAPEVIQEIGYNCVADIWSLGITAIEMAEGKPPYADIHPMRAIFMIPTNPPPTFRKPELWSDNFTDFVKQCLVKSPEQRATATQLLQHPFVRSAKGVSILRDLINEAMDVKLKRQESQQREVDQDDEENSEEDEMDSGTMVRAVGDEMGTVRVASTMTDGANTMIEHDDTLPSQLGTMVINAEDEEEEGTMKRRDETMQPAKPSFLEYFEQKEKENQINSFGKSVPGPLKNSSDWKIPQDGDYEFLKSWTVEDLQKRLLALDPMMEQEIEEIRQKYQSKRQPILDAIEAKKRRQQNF
The experiment in a line: Inhibition of MST1 in human HeLa cells lysate at 10 uM pre incubated for 15 mins followed by ATP acyl phosphate probe addition and measured after 10 mins by LC-MS/MS analysis relative to control. The following applies: time 25.0 min.

Experiment [4] deals with T2, Serine/threonine-protein kinase Chk1 (Homo sapiens) (UniProt O14757).
T2 sequence (whole entry): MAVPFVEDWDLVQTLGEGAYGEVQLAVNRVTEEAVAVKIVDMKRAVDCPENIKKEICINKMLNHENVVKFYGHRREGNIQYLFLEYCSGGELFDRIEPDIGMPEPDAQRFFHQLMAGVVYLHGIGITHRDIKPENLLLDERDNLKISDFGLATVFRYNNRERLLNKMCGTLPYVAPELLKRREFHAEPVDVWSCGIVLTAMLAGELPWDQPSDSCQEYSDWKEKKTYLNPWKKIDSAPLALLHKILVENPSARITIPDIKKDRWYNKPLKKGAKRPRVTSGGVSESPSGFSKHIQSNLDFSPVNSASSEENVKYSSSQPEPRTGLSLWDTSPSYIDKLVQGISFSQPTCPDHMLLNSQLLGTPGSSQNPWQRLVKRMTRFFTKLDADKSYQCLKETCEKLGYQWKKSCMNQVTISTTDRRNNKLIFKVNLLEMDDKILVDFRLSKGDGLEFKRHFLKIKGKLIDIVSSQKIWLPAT
The experiment in a line: Inhibition of CHK1 K2 site in human HeLa cells lysate at 2 uM pre incubated for 15 mins followed by ATP acyl phosphate probe addition and measured after 10 mins by LC-MS/MS analysis relative to control. The following applies: time 25.0 min. In a few lines: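 KiNativ profiling in HeLa lysate (5 mg/mL total protein). Lysate incubated 15 min with inhibitor at 50, 10, 2, 0.8 or 0 μM. ATP or ADP acylphosphate probe then added (5 μM final) and reacted 10 min. Reaction stopped with urea and analysed by targeted MS, using up to four fragment ions per kinase peptide-probe conjugate. % inhibition taken against untreated lysate. Run in duplicate.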

The target of experiment [5] is Inhibitor of nuclear factor kappa-B kinase subunit alpha (Homo sapiens, UniProt O15111). The experiment in a line: Inhibition of IKKA in human HeLa cells lysate pre incubated for 15 mins followed by ATP acyl phosphate probe addition and measured after 10 mins by LC-MS/MS analysis.
Chain of Inhibitor of nuclear factor kappa-B kinase subunit alpha (O15111 whole entry): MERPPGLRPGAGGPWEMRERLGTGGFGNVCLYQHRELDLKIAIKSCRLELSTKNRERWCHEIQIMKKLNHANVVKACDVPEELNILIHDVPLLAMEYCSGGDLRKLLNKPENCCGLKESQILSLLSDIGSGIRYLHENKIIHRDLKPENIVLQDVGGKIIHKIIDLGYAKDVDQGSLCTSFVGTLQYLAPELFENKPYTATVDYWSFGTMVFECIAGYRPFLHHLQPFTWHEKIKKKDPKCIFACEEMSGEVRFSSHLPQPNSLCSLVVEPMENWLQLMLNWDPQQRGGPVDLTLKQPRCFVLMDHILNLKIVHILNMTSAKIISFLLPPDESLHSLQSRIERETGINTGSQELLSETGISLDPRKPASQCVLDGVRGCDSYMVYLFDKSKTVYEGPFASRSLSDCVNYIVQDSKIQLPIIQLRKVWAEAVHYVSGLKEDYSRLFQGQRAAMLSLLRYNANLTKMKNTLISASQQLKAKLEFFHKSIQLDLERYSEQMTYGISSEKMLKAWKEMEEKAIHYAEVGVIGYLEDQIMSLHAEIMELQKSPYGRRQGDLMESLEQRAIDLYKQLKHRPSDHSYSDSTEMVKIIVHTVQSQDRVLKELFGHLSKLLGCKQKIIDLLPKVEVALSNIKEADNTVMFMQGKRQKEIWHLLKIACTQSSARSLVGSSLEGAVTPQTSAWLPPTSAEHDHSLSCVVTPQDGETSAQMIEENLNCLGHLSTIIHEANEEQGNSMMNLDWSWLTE
Experiment [6] deals with Cyclin-dependent kinase 11B (Homo sapiens, UniProt P21127). The experiment in a line: Inhibition of PITSLRE in human HeLa cells lysate at 10 uM pre incubated for 15 mins followed by ATP acyl phosphate probe addition and measured after 10 mins by LC-MS/MS analysis relative to control. The following applies: time 25.0 min.
Chain of Cyclin-dependent kinase 11B (P21127 whole entry, the tested form may be a part): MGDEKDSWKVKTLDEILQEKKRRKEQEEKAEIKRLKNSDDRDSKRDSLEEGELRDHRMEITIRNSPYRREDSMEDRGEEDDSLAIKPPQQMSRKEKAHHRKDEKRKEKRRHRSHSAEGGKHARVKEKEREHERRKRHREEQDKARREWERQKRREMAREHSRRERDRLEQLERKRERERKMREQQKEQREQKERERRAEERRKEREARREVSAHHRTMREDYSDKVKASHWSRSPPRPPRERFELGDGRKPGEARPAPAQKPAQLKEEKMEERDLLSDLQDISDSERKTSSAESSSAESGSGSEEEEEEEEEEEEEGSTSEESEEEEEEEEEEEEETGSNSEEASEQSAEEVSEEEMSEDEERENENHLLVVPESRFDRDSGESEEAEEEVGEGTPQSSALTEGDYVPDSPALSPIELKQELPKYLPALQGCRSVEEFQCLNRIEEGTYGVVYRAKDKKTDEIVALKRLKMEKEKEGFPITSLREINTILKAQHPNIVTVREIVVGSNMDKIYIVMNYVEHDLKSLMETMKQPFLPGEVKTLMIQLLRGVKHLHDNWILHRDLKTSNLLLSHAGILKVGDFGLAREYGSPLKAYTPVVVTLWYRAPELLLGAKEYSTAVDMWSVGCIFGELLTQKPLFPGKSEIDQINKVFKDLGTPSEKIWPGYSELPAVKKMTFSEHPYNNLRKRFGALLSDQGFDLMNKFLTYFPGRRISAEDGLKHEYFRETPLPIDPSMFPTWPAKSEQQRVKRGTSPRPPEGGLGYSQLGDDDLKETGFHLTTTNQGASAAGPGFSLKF
In experiment [7] the target is Ribosomal protein S6 kinase alpha-1 (Homo sapiens, UniProt Q15418). The experiment in a line: Inhibition of RSK1 domain 2 K2 site in human HeLa cells lysate at 10 uM pre incubated for 15 mins followed by ADP acyl phosphate probe addition and measured after 10 mins by LC-MS/MS analysis relative to control. The following applies: time 25.0 min.
Chain of Ribosomal protein S6 kinase alpha-1 (Q15418 whole entry, the tested form may be a part): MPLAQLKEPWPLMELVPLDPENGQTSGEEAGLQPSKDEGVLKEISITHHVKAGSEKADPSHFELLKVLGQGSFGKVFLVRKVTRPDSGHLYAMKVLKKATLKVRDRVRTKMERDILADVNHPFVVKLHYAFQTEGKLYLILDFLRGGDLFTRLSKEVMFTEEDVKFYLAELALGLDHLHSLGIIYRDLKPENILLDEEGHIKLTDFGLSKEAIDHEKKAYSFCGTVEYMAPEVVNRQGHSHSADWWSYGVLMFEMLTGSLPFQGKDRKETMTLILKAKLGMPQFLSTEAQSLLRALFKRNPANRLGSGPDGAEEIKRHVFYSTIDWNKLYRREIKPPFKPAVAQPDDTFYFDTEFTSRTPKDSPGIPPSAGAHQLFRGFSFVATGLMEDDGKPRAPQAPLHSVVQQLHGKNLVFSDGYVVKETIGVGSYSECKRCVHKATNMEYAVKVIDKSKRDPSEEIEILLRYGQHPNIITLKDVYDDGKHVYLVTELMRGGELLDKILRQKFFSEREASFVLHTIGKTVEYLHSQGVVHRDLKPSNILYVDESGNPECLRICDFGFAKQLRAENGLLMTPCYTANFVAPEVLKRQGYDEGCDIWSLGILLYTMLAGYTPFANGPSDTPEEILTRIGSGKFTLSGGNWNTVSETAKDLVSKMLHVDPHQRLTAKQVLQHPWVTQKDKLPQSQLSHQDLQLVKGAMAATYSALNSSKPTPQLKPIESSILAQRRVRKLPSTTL

pIC50: −log10 of the molar value.

Chain of 5'-AMP-activated protein kinase catalytic subunit alpha-2 (P54646 whole entry, the tested form may be a part): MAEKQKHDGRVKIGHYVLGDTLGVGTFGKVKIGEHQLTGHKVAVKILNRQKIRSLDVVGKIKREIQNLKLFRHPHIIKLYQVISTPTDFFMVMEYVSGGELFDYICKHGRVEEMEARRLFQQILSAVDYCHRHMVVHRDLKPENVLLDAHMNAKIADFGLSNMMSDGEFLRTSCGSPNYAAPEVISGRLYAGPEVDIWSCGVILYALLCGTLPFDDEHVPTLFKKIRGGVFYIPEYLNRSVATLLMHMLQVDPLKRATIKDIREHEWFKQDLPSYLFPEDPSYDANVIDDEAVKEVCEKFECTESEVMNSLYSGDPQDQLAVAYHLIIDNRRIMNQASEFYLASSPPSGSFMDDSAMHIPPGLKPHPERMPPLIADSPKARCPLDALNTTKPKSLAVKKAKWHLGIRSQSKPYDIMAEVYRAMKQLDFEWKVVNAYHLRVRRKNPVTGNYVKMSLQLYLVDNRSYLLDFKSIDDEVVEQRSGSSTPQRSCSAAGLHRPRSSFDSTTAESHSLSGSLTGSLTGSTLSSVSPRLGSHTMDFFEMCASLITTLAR

Consider `CCOc1cc(N2CCC(O)CC2)ccc1Nc1ncc2c(n1)N(C)c1ccccc1C(=O)N2C`, for which the pIC50 in experiment [1] and in experiment [5] was < 4.30 in each case. Further, the inhibition (as a rule, the drop in the measured response relative to a control, in per cent) in experiment [2] is 0.6%; in experiment [3], 1.1%; in experiment [4] it was -2%; in experiment [6] it was 0.3%; in experiment [7], 5.4%.
